Screening data: PubChem BioAssay, Sanford-Burnham Center for Chemical Genomics
Only a sample is shown.
Apaf1 activ – activators of human Apaf-1 apoptosome, primary screen, biochemical, DEVD-Rh110 fluorescence, uHTS. 330,000 compounds, 0.31% hits. Apaf-1 apoptosome caspase-3 activation; active compounds read low. Apoptotic protease-activating factor 1 (Homo sapiens), O14727. activity change, negative = activation, % at 20 µM;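 active = activity change at or below -40% at 20 µM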
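System: Reconstituted apoptosome of Apaf-1, cytochrome c, caspase-9, procaspase-3 | Reagent: dATP, cytochrome c, and (Z-DEVD)2-Rh110 caspase-3 substrate | Times: 30 min compound preincubation and 50 min reaction, both room temperature | Detection: Caspase-3-released Rh110 fluorescence, 540 nm emission, 480 nm excitation | Measure: Caspase-3 activity via Apaf-1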
Rh110 interf act – Rh110 fluorescence interference by putative Apaf-1 activators, confirmation, artefact control for Apaf-1 activator project, biochemical, 20 µM; 980 tested, under 10 active; shares compounds with Apaf1 activ; fluorescence interference (activity change), % at 20 µM, hits read low; quenched caspase reaction, Ex480/Em540;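 active = mean activity change at or below -40% when tested at 20 µM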
Apaf-1 act conf2 – Apaf-1 activators, single-dose retest, confirmation, biochemical, fluorescence, DEVD-Rh110, 20 µM | activity change, negative = activation, % at 20 µM | shares compounds with Apaf1 activ | reconstituted apoptosome caspase-3 activity; active compounds read low | AID 504617, 2011 | 980 compounds, 5% hits;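 active = mean activity change at or below -40%, meaning activation of 40% or more, at 20 µM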
Fluor interf act – fluorescence interference of Apaf-1 activator hits, dose response, artefact control for Apaf-1 activator project | shares compounds with Apaf1 activ | fluorescence interference counterscreen, Apaf-1 activator assay | EC50, µM | 55 tested, under 10 active | AID 588592, 2011; call rule not given here
The depositor's hits bear a star; x = not tested or not shown.

SMILES	Apaf1 activ	Rh110 interf act	Apaf-1 act conf2	others
Cc1ccc2cc(C(c3nnnn3Cc3ccccc3)N3CCc4ccccc43)c(=O)[nH]c2c1 (stereo unspecified)	43	x	x
CCC(C)Sc1ccc(-c2nc3cnccn3c2NC2CCCCC2)cc1 (stereo unspecified)	45	x	x
Cc1cc(C)c(C(N)=O)c(Nc2cccc3ccccc23)n1	96	x	x
CC(C)(C(=O)O)c1ccc([C@H](O)CCCN2CCC(C(O)(c3ccccc3)c3ccccc3)CC2)cc1	-114*	13	12
COc1ccc(Nc2ccc(OC)cc2)cc1	80	x	x
COc1ccc(OC)c2sc(N(CCCN(C)C)C(=O)c3ccc(S(=O)(=O)N4CCc5ccccc5C4)cc3)nc12	55	x	x
CCCCC1=CC2=C(c3ccco3)C(=O)C(C)(OC(=O)c3ccc(OC)cc3)C(=O)C2=CN1C1CC1 (stereo unspecified)	40	x	x
CCOC(=O)c1ccc(N2CSC3=C(C#N)C(c4cccs4)CC(=O)N3C2)cc1 (stereo unspecified)	55	x	x
Cc1ccc(NC(=O)CC(C)N2CCCC2)cc1 (stereo unspecified)	-79*	10	13
COc1cc(NC2CCCCC2O)c2nc(-c3ccc(Cl)cc3)ccc2c1 (stereo unspecified)	55	x	x
CCN(CC)S(=O)(=O)c1ccc(N/N=C(\C)c2ccc3c(c2)OCO3)c([N+](=O)[O-])c1	-41*	5	4
OC(CN1CCN(c2ccccc2)CC1)c1ccc2c(c1)CCN2 (stereo unspecified)	-460*	18	14
Cc1cccc(C(=O)N/C(=C\c2ccco2)C(=O)N2CCCC2)c1	-134*	1	4
COc1ccc(C(=O)Nc2ccccc2C(=O)NC(Cc2ccc(O)cc2)C(=O)NNC(=O)c2ccccc2Cl)cc1 (stereo unspecified)	-48*	3	16
CSc1ncc(CN2CCc3c([nH]c4ccccc34)C2c2cccc(O)c2)cn1 (stereo unspecified)	-158*	-4	14
CCc1cccc(C)c1NC(=S)NCc1ccc2c(c1)cc(C)n2C	55	x	x
CC(OC(=O)c1nn(C)c(=O)c2ccccc12)C(=O)NC1CCCCC1C (stereo unspecified)	-50*	-3	10
Nc1ncc2[nH]cnc2n1	-4	x	x
C#CCOCCOCCOCCNc1nc(N2CCN(C(=O)CCCCCCCCCCNC(=O)[C@H](CCCCN)n3cc(CCCC(=O)O)nn3)CC2)nc(N2CCN(C(=O)CCCCCCCCCCNC(=O)[C@H](CCCN=C(N)N)n3cc(C[C@@H](C)CC)nn3)CC2)n1	76	x	x
CCCCCCCc1ccc(C2NC(=S)NC3=C2C(=O)c2ccccc23)cc1 (stereo unspecified)	44	x	x
O=C1Nc2cc(Cl)c(Cl)cc2N(O)N1c1cccc(Cl)c1	44	x	x
COc1ccc2c(c1)c1ccc3c(c1n2C)C(=O)C=CC3=O	71	x	x
Cn1c(SCC(=O)Nc2ccc3nc(SCC(=O)N4CCCC4)sc3c2)nnc1-c1ccccc1	66	x	x
CCOC(=O)c1c(C)oc2c1c(C=NCCC(=O)O)c(O)c1ccccc12	81	x	x
CCO[C@@H]1OC(C(=O)N2CCN(Cc3ccc4c(c3)OCO4)CC2)=C[C@H](c2ccc(C(F)(F)F)cc2)[C@H]1CCCO	42	x	x
SMILES	Apaf1 activ	Rh110 interf act	Apaf-1 act conf2	others
CCOC(=O)c1cnc(SCC(=O)N2CCN(C(=O)c3ccco3)CC2)nc1N	-93*	1	10
CCCCCCCCCCOC(=O)Cn1c(COc2ccccc2OC)[n+](C)c2ccccc21	71	x	x
CCCCCCc1cc2cc(-c3nnc(-c4ccccc4O)o3)c(=O)oc2cc1O	-140*	10	-43*	Fluor interf act=>100
Cc1cc2cc(CNC(=O)c3ccc(S(=O)(=O)N4CCCCC4)cc3)ccc2n1C	53	x	x
C[C@@]12CCC=C[C@H]1[C@H](c1ccc3ccccc3c1Br)N(Cc1ccccc1)C2=O	49	x	x
COc1ccccc1-c1sc2ccccc2c1-c1ccc(OCCN2CCCCC2)cc1	62	x	x
Oc1ccc(C=Nc2cccc3ncccc23)c(O)c1	87	x	x
Cc1[nH]c(=O)[nH]c(=O)c1S(=O)(=O)N1CCN(c2ccccc2F)CC1	-517*	0	-3
CCOC(=O)c1c2c(n(C)c1C)C(=O)C(=O)c1ccc(Br)cc1-2	96	x	x
COc1cc(-c2c(C#N)c(=O)[nH]c3c2c(C)nn3-c2ccccc2)ccc1O	42	x	x
CCCCCCc1cc2cc(-c3nnc(-c4cc(OC)c(OC)c(OC)c4)o3)c(=O)oc2cc1O	63	x	x
CCCOc1ccc(N)cc1N	91	x	x
COCCOc1cc(NCc2ccccc2)c2ncn(C(C)C)c2c1	68	x	x
C#CCOCCOCCOCCNc1nc(N2CCN(C(=O)CCCCCCCCCCNC(=O)[C@H]([C@@H](C)CC)n3cc(CCCCN=C(N)N)nn3)CC2)nc(N2CCN(C(=O)CCCCCCCCCCNC(=O)[C@H](CCCN=C(N)N)n3cc(C[C@@H](C)CC)nn3)CC2)n1	46	x	x
CC(C)N(C(=O)Nc1ccc2nsnc2c1)C(C)C	97	x	x
O=C(CCN1CCOCC1)N1CCCC(Nc2ccc(F)cc2)C1 (stereo unspecified)	-56*	3	5
Cc1cc(C)nc(NS(=O)(=O)c2ccc(N)cc2)n1	-3	x	x
CCN(CC)CCCNC1=C(Cl)C(=O)c2ccccc2C1=O	50	x	x
CNS(=O)(=O)/C=C/c1ccccc1	-407*	-8	11
COc1ccc(C2CC(=O)N3CN(c4ccc(C)c(Cl)c4)CSC3=C2C#N)cc1 (stereo unspecified)	47	x	x
O=C(c1ccc(S(=O)(=O)N2CCCC2)cc1)N(c1ccccc1)C1C=CS(=O)(=O)C1 (stereo unspecified)	-56*	5	10
NC1=NC[C@H](Cc2ccccc2)N1CCCCC1CCCCC1	67	x	x
CCC(C)NCCOCCOc1ccc(Br)cc1 (stereo unspecified)	-47*	2	11
Cc1cccc(S(=O)(=O)C(C#N)c2nc3ccccc3nc2N2CCCC2)c1 (stereo unspecified)	55	x	x
